# Screening data as filed in PubChem.
# IDH1 R132H inh = inhibitors of IDH1 R132H reductase, primary screen, biochemical, plate reader, single point; inhibition, % at 10 µM; AID 624101, 2012; 70,000 compounds, 0.18% hits; diaphorase/resazurin fluorescence, 60 min; in the data active means inhibition above about 34%; inconclusive means no clear call, values can overlap the other calls; inactive means below about 11%
# T cruzi growth-1 = T. cruzi intracellular proliferation inhibitors, primary screen, cell-based, beta-gal Tulahuen parasites, NIH3T3 host, luminescence. T. cruzi beta-gal in NIH3T3, GalScreen luminescence, 90 h. inhibition, % at 8.34 µM. 77,000 compounds, 5.9% hits. AID 624255, 2012;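 active means mean inhibition above about 93%, with at least 55% of replicates each passing it, limit read from the data, passing the limit was not always enough; inconclusive means only one of those two conditions holds; inactive means neither condition holds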
# Pf Dd2 inh = P. falciparum Dd2 growth inhibitors, primary screen, SYBR Green fluorescence, single dose replicates. AID 1159554, 2015. 94,000 compounds, 2.3% hits. activity change, % at 10 µM. 72 h; active compounds read low; in the data active means activity change below about -80%; inconclusive means no clear call, values can overlap the other calls
# GASC1 inh = inhibitors of GASC-1 (KDM4C) histone demethylase, primary screen, biochemical, single concentration HTS; inhibition, % at 12.5 µM; Lysine-specific demethylase 4C (Homo sapiens), Q9H3R0; 96,000 compounds, 0.15% hits; AID 720574, 2013; GST-KDM4C 2-372, H3K9me3 peptide, LANCE TR-FRET;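 active means mean replicate inhibition above about 25%, with at least 55% of replicates also reaching it, limit read from the data, passing the limit was not always enough; inconclusive means only one of those two conditions met; inactive means neither condition met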
# Target sequence (Q9H3R0 2-372 limits assumed): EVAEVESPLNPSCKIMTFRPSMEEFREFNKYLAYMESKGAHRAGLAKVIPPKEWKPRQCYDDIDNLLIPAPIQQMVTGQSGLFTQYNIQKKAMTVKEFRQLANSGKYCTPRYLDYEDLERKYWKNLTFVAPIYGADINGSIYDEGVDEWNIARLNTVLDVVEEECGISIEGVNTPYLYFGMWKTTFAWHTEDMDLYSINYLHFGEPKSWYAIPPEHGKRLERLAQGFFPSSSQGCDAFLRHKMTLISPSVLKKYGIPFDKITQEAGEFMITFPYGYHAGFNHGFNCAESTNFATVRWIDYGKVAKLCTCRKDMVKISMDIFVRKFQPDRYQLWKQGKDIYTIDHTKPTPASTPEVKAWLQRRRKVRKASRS
#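 material = GST-tagged GASC-1 (JMJD2C) catalytic fragment, aa 2-372 | amount = enzyme final amount 10 nM | medium = HEPES buffer, pH 7.5, plus ascorbate | also added = H3K9me3 peptide substrate, Fe(II), 2-oxoglutarate | dosing = single dose | times = 30 min demethylation and 1 h detection at room temperature | detection = LANCE TR-FRET | read-out basis = Fall in 671/618 emission ratio as inhibition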
# T cruzi growth-2 = T. cruzi intracellular proliferation inhibitors, confirmation, cell-based, NIH3T3 host, beta-gal parasite, luminescence, cherry-pick. shares compounds with T cruzi growth-1. T. cruzi beta-gal in NIH3T3, GalScreen luminescence, 90 h. inhibition, % at 8.35 µM. 5,600 compounds, 72% hits. AID 651739, 2012;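 active means mean replicate inhibition above about 95% and at least 55% of replicates individually reaching it, limit read from the data; inconclusive means only one of the two criteria is met; inactive means neither criterion is met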
# T cruzi growth-3 = inhibitors of intracellular T. cruzi replication, confirmation, NIH3T3 host cells, beta-gal parasites, cherry-pick, set 2; shares compounds with T cruzi growth-1; T. cruzi beta-gal in NIH3T3, GalScreen luminescence, 90 h; inhibition, % at 2.09 µM; 5,600 compounds, 21% hits; AID 651740, 2012;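 active means mean inhibition above about 95%, with at least 55% of replicates also reaching it, limit read from the data; inconclusive means meets just one of the two conditions; inactive means meets neither condition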
# NIH3T3 tox = cytotoxicity in mouse NIH/3T3 fibroblasts, confirmation, cytotoxicity control for T. cruzi proliferation inhibitor project, cell-based, cherry-pick, single point. shares compounds with T cruzi growth-1. NIH/3T3 viability, CellTiter-Glo ATP luminescence, 90 h. cytotoxicity (signal decrease), % at 8.35 µM. 5,600 compounds, 14% hits;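 active means mean signal decrease across replicates above about 35% based on untreated-well scatter, with enough replicates individually passing, limit read from the data; inconclusive means no rule stated though some were filed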
# NIH3T3 tox 2 = NIH/3T3 fibroblast cytotoxicity, confirmation, cytotoxicity control, cell-based, cherry-pick, single point, set 2; shares compounds with T cruzi growth-1; NIH/3T3 viability, CellTiter-Glo ATP luminescence, 90 h; inhibition, % at 24.9 µM; 5,600 compounds, 56% hits; AID 651744, 2012;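 active means mean loss of cell viability signal at or above a set limit, and enough replicates individually reaching it; inconclusive means meets only the mean limit or only the replicate share; inactive means meets neither condition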
# Numbers stand for hits; 0 = inactive; ? = inconclusive; - = not tested or not shown. Most compounds without a hit are left out; they make up all but 5.9% or so of the library.
SMILES,IDH1 R132H inh,T cruzi growth-1,Pf Dd2 inh,GASC1 inh,T cruzi growth-2,T cruzi growth-3,NIH3T3 tox,NIH3T3 tox 2
Cc1ccc(-c2ccc3c(c2)O[C@@H](CN(C)C(=O)NC(C)C)[C@@H](C)CN([C@@H](C)CO)S3(=O)=O)cc1,0,0,0,0,-,-,-,-
COc1ccc2c3c(n(C)c2c1)[C@H](CO)N(C(=O)c1ccc(F)cc1)CC31CN(C(=O)Nc2ccc(F)cc2)C1,-,-,0,0,-,-,-,-
CC(C)C#Cc1cnc2c(c1)C(=O)N([C@@H](C)CO)C[C@H](C)[C@@H](CN(C)C(=O)Nc1ccc(F)cc1)O2,0,0,0,0,-,-,-,-
COc1ccccc1C#Cc1cnc2c(c1)C(=O)N([C@H](C)CO)C[C@@H](C)[C@H](CN(C)C(=O)CC1CC1)O2,-,108,0,0,102,0,0,39
C[C@@H]1CN([C@@H](C)CO)C(=O)c2cc(NS(=O)(=O)c3ccc(Cl)cc3)ccc2O[C@@H](C)CCCCO[C@@H]1CN(C)Cc1ccccc1,-,100,0,0,0,0,0,105
C[C@@H]1CN([C@H](C)CO)S(=O)(=O)c2ccc(C#CCN(C)C)cc2O[C@H]1CN(C)C(=O)C1CCC1,0,100.2,0,0,?,100.4,0,0
CC(=O)N(C)C[C@@H]1Oc2cc(C#CC3CCCC3)ccc2S(=O)(=O)N([C@@H](C)CO)C[C@@H]1C,-,0,0,0,-,-,-,-
C[C@H](CCC(=O)NCC(=O)O)[C@H]1CC[C@H]2[C@@H]3[C@H](O)C[C@@H]4C[C@H](O)CC[C@]4(C)[C@H]3C[C@H](O)[C@]12C,0,-,-,-,-,-,-,-
Cc1ccc(S(=O)(=O)Nc2ccc3c(c2)C(=O)N([C@H](C)CO)C[C@@H](C)[C@H](CN(C)S(=O)(=O)c2ccc(Cl)cc2)OCCCC[C@H](C)O3)cc1,0,-,0,0,-,-,-,-
O=C(COc1ccccc1C(=O)Nc1ccccc1)Nc1ccc([N+](=O)[O-])cc1,0,-,-,-,-,-,-,-
C[C@@H]1CCCCO[C@@H](CN(C)S(=O)(=O)c2ccccc2)[C@H](C)CN([C@H](C)CO)C(=O)c2cc(NS(=O)(=O)c3ccccc3)ccc2O1,-,0,0,0,-,-,-,-
C[C@@H]1CCCCO[C@@H](CN(C)C(=O)Nc2ccccc2)[C@H](C)CN([C@H](C)CO)C(=O)c2cc(NC(=O)Cc3ccccc3)ccc2O1,0,0,0,0,-,-,-,-
COc1ccc(S(=O)(=O)N2CCCCN3[C@H](C2)[C@H](c2ccc(C#CC4CC4)cc2)[C@@H]3CO)cc1,-,124,0,0,106,0,0,0
C[C@H]1CN([C@@H](C)CO)S(=O)(=O)c2ccc(C3=CCCC3)cc2O[C@H]1CN(C)Cc1ccccc1F,0,0,0,0,-,-,-,-
Cc1ccc(S(=O)(=O)Nc2ccc3c(c2)C(=O)N([C@@H](C)CO)C[C@@H](C)[C@H](CN(C)S(=O)(=O)c2ccccc2)OCCCC[C@@H](C)O3)cc1,0,105,0,0,106,0,0,0
C[C@H](CO)N1C[C@H](C)[C@H](CN(C)Cc2ccc(C(=O)Nc3ccccc3N)cc2)Oc2c(NC(=O)Nc3ccc4c(c3)OCO4)cccc2C1=O,0,0,0,0,-,-,-,-
C[C@H](CO)N1C[C@H](C)[C@@H](CN(C)C(=O)Nc2ccccc2)Oc2ncc(C#CC3CCCCC3)cc2C1=O,0,103.0,0,0,106.2,0,0,29.5
COc1ccc(S(=O)(=O)Nc2ccc3c(c2)C(=O)N([C@H](C)CO)C[C@H](C)[C@H](CN(C)S(=O)(=O)c2cccs2)OCCCC[C@H](C)O3)cc1,-,?,0,0,106,0,0,0
C[C@@H]1CN([C@@H](C)CO)S(=O)(=O)c2ccc(C#CC3CC3)cc2O[C@@H]1CN(C)Cc1ccccc1,0,0,0,0,-,-,-,-
C[C@@H]1CN([C@@H](C)CO)S(=O)(=O)c2ccc(C#CC3CC3)cc2O[C@H]1CN(C)Cc1ccccc1,0,120,0,0,95,0,50,106
C[C@@H]1CN([C@H](C)CO)C(=O)c2ccccc2-c2ccccc2CO[C@H]1CN(C)C(=O)[C@H](Cc1ccccc1)N(C)C,-,0,0,0,-,-,-,-
CCCNC(=O)N1[C@H](C#N)[C@@H](c2ccc(-c3cccnc3)cc2)[C@H]1CO,-,0,0,0,-,-,-,-
CCc1csc(N2[C@H](C#N)[C@H](c3ccc(-c4cccc(F)c4)cc3)[C@H]2CO)n1,-,0,0,0,-,-,-,-
Cc1ccc(S(=O)(=O)Nc2ccc3c(c2)C(=O)N([C@H](C)CO)C[C@H](C)[C@H](CN(C)C(=O)Nc2cccc4ccccc24)OCCCC[C@H](C)O3)cc1,-,0,0,0,-,-,-,-
C[C@@H]1CCCCO[C@H](CN(C)S(=O)(=O)c2ccc(F)cc2)[C@H](C)CN([C@@H](C)CO)C(=O)c2cc(NC(=O)c3ccccc3)ccc2O1,-,-,0,0,-,-,-,-
SMILES,IDH1 R132H inh,T cruzi growth-1,Pf Dd2 inh,GASC1 inh,T cruzi growth-2,T cruzi growth-3,NIH3T3 tox,NIH3T3 tox 2
CCCC#Cc1ccc([C@H]2[C@H](CO)N3CCCCN(C(=O)NC4CCCC4)C[C@@H]23)cc1,-,?,0,0,0,?,48,105
COc1cc2c(cc1OC)CN(S(=O)(=O)c1ccc3c(c1)CCC(C)(C)O3)CC2,0,-,-,-,-,-,-,-
COc1ccc(NC(=O)Nc2ccc3c(c2)C(=O)N([C@H](C)CO)C[C@@H](C)[C@@H](CN(C)S(=O)(=O)c2ccc(C)cc2)O3)cc1,0,0,0,0,-,-,-,-
C[C@@H]1CN([C@H](C)CO)S(=O)(=O)c2ccc(-c3cccc(C#N)c3)cc2O[C@H]1CN(C)C(=O)Nc1ccccc1F,0,0,0,0,-,-,-,-
COc1cccc(NC(=O)N(C)C[C@H]2Oc3cc(C#Cc4ccc(F)cc4)ccc3S(=O)(=O)N([C@@H](C)CO)C[C@H]2C)c1,-,116,0,0,0,102,0,0
C[C@H](CO)N1C[C@H](C)[C@@H](CN(C)C(=O)Nc2ccccc2)OCCCC[C@H](C)Oc2ccc(NS(=O)(=O)c3ccc(Cl)cc3)cc2C1=O,-,0,0,0,-,-,-,-
C[C@@H]1CCCCO[C@@H](CN(C)C(=O)Nc2ccc3c(c2)OCO3)[C@@H](C)CN([C@H](C)CO)C(=O)c2cc(NC(=O)Nc3ccc(C(F)(F)F)cc3)ccc2O1,0,0,0,0,-,-,-,-
COc1ccc(C#Cc2ccc3c(c2)O[C@H](CN(C)C(=O)Nc2cccc(OC)c2)[C@H](C)CN([C@H](C)CO)S3(=O)=O)cc1,-,98,0,0,105,111,0,0
CN(C)CC(=O)N1[C@H](CO)[C@@H](c2ccc(C#CC3CCCCC3)cc2)[C@@H]1C#N,-,99.0,0,0,102.3,0,0,106.5
C[C@@H]1CN([C@H](C)CO)C(=O)c2cc(NC(=O)Nc3cccc4ccccc34)ccc2O[C@@H](C)CCCCO[C@@H]1CN(C)Cc1ccc(C(F)(F)F)cc1,-,?,-86.8,0,101.8,108.0,0,0
